Measurements from different studies.
Protocols differ between the studies behind these lines.
Cell line: NCI-H460
Effect on: cell growth or viability

`C=C(c1ccc(C(=O)O)cc1)c1cc2c(cc1C)C(C)(C)CCC2(C)C` has an EC50 of 52 µM (MTT; 72 h).
For `COc1ccc(C(=O)/C=C/c2ccc3ccccc3c2)cc1S(N)(=O)=O`, the GI50 was 3 µM (SRB; 48 h).
`CCc1n(Cc2ccc3ccccc3n2)cc[n+]1Cc1ccc2ccccc2c1` gave a TGI of 10.8 µM (SRB).
`COc1cc(N(C)CCN(C)C)c(NC(=O)C=C(C)C)cc1Nc1nc(Nc2cnn(C)c2)c2sccc2n1` has an IC50 of 1.32 µM (MTT).
With `COc1cc(-c2ccc(-c3ccc(C(=N)N)nc3)s2)cc(OC)c1OC` the GI50 was 2.1 µM (SRB).
The TGI of `c1ccc(-c2n(Cc3ccc4ccccc4c3)cc[n+]2Cc2ccc3ccccc3c2)cc1` is reported as 2.87 µM (SRB).
With `C=C(Cl)C(=O)Nc1cc(Nc2nc(Nc3cnn(C)c3)c3sccc3n2)c(OC)cc1N1CCN(C)CC1` the IC50 was 0.239 µM (MTT).
For `Cc1n(Cc2ccc3ccccc3n2)cc[n+]1Cc1ccc2ccccc2c1`, the TGI was 14.4 µM (SRB).
With `C=CC(=O)Nc1cc(Nc2nc(N3CCc4sccc4C3)c3cccnc3n2)c(OC)cc1N1CCOCC1` the IC50 was greater than 50 µM (MTT).
For `COc1ccc(C(=O)/C=C/c2cc3c(cc2Br)OCO3)cc1S(N)(=O)=O`, the GI50 was 4 µM (SRB; 48 h).
For `CS(=O)(=O)CCNCc1ccc(-c2ccc3ncnc(Nc4ccc(OCc5cccc(F)c5)c(Cl)c4)c3c2)o1`, the EC50 was 32 µM (MTT; 72 h).
For `C=CC(=O)Nc1cccc(Oc2nc(Nc3ccc(N4CCN(C)CC4)cc3)nc3ccsc23)c1`, the IC50 was 0.642 µM (MTT).
The GI50 of `S=C([S][Au-][P+](CCCCCC[P+]([Au-][S]C(=S)n1cccn1)(c1ccccc1)c1ccccc1)(c1ccccc1)c1ccccc1)n1cccn1` is reported as 1.43 µM (SRB).
For `COc1ccccc1/C=C/C(=O)c1ccc(OC)c(S(N)(=O)=O)c1`, the GI50 was 2.1 µM (SRB; 48 h).
`COc1ccc(-c2ccc(-c3ccc(C(=N)N)nc3)s2)cc1` gave a GI50 of 0.52 µM (SRB).
For `COc1ccc(C(=O)/C=C/c2ccc(Cl)c(Cl)c2)cc1S(N)(=O)=O`, the GI50 was 2.8 µM (SRB; 48 h).
With `CCCCc1n(Cc2ccc3ccccc3n2)cc[n+]1Cc1ccc2ccccc2n1` the TGI was 11.6 µM (SRB).
`C=C(Cl)C(=O)Nc1cc(Nc2nc(N3CCOCC3)c3sccc3n2)c(OC)cc1N(C)CCN(C)C` has an IC50 of 1.84 µM (MTT).
For `COc1ccc(C(=O)/C=C/c2cccc3ccccc23)cc1S(N)(=O)=O`, the inhibition was 98% (SRB; 10 µM).
`C=CC(=O)Nc1cc(Nc2nc(N3CCc4sccc4C3)c3cccnc3n2)c(OC)cc1N1CCN(C(C)=O)CC1` gave an IC50 of greater than 50 µM (MTT).
`COc1ccc(C(=O)/C=C/c2ccccc2Br)cc1S(N)(=O)=O` has a GI50 of 2 µM (SRB; 48 h).
